Compound activity deposited in PubChem BioAssay by several laboratories.
An excerpt weighted towards active compounds, which were near 1.3% of everything screened.
NR2E3 ag-1 – activates human photoreceptor nuclear receptor NR2E3; 320,000 tested, 0.12% active; Q9Y5X4; AID 2300; GST-NR2E3/biotin-RetCOR TR-FRET, 1536-well; inhibition of corepressor binding, % at 4.78 µM;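 active = percent inhibition above the cutoff of mean plus 3 SD of all tested compounds, set per screening campaign, cut at about 20% in these data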;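 note: 0% = DMSO wells and 100% = biotin wells as full block of FRET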
Target sequence (Q9Y5X4 whole entry, looked up): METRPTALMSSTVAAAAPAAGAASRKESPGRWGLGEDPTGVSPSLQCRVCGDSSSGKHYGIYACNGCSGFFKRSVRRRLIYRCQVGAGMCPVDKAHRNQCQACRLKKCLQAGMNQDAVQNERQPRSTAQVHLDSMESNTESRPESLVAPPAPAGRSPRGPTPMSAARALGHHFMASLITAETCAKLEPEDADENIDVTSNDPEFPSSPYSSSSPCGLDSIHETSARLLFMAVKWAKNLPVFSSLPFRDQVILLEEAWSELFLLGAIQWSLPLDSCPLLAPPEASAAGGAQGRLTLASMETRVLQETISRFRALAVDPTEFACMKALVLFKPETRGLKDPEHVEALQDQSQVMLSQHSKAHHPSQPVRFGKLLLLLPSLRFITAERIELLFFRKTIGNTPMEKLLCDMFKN
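Test system: GST-NR2E3 and biotin-RetCOR proteins | Quantity: 1.35 nM GST-tagged NR2E3 final | Medium: Tris pH 7.5 | Also added: 7 nM biotin-RetCOR | Dosing: Compound at 4.8 µM, single dose | Timing: 5 h at 4 °C | Detection: Time-resolved FRET | Read-out basis: Percent inhibition | Benchmarks: Biotin wells as high control, 0.6% DMSO wells as low control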
Furin inh – inhibitors of human furin; purified furin, fluorogenic substrate cleavage; inhibition, % at 20 µM or 30 µM; 220,000 tested, 0.061% active; AID 463115; in the data active = inhibition above about 25%
NR2E3 ag-2 – human photoreceptor-specific nuclear receptor agonism | inhibition of corepressor binding, % at 3.98 µM | 360,000 tested, 0.35% active | CHO-S Gal4-NCOR/VP16-NR2E3 two-hybrid, luciferase;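 active = inhibition above the mean of all tested compounds plus 3 SD, cut at about 70% in these data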;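 note: 0% = DMSO with NR2E3 transfected cells and 100% = cells lacking NR2E3 construct; higher means lower luciferase signal from less NR2E3 corepressor binding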
JMJD2C inh – blocks human GASC-1 demethylase activity | 330,000 tested, 0.069% active | inhibition, % at 2.35 µM | GST-JMJD2C(1-420) H3K9me3 demethylation, DELFIA europium | Q9H3R0;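 active = more than half of a compound's replicate wells show inhibition beyond 50%, single wells judged on their own value; inconclusive = some, but no more than half, of replicates pass 50% inhibition; inactive = no replicate passes 50% inhibition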;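 note: signal counts dimethyl H3K9 product captured on neutravidin plate; 0% = median of DMSO wells and 100% = 0.3 times that DMSO median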
EP2 antag – inhibitors of human EP2 prostaglandin E2 receptor. 260,000 tested, 0.52% active. C6 glioma cells expressing human EP2, cAMP TR-FRET; cells stimulated with saturating PGE2. inhibition, % at 25 µM. P43116;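 active = percent inhibition above 40 after rounding to a whole number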;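 note: rat C6 glioma host cells with rolipram phosphodiesterase inhibitor present; the protocol text gives 20 µM as final concentration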
EP2 mod – EP2 receptor (human) modulation; 260,000 tested, 0.83% active; AID 940; EP2-expressing cells, cAMP HTRF FRET, PGE2 co-stimulation; induction, % at 25 µM; P43116;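 active = compounds whose cAMP rise, as percent of the full-agonist control response, exceeds 60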;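 note: rat C6 glioma line stably carrying human EP2 under a CMV promoter; the protocol text gives 20 µM as final concentration; 100% = response of wells given 1 µM PGE2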
* hit, by the source's call; u = inconclusive; x = no result given.

SMILES | NR2E3 ag-1 | Furin inh | NR2E3 ag-2 | JMJD2C inh | EP2 antag | EP2 mod
CCOC(=O)CC(=O)CSc1nc2c(C)c(C)ccc2cc1CC | x | x | x | x | 9 | 52
COCC(=O)Nc1c(C(=O)Nc2ccc3c(c2)OCO3)oc2ccccc12 | -1 | x | -19 | 36 | x | x
CCOc1ccc2[nH]c(=O)c(CN(Cc3cccnc3)C(=O)c3ccccc3Cl)cc2c1 | x | x | x | x | 72* | -16
CCN1C(=O)C(C(=O)Nc2ccc(OC)cc2)C2CC1(C)Oc1ccccc12 (stereo unspecified) | 2 | -18 | -4 | 54* | 8 | 12
CC(=O)N1CCc2cc(S(=O)(=O)NCCCN3CCCCC3)ccc21 | 0 | x | 8 | 0 | x | x
O=C(c1cccs1)N1CCC2(CC1)Nc1ccccc1-n1cccc12 | x | x | x | x | x | -14
O=C(COc1ccccc1)Nc1ccc(S(=O)(=O)N2CCOCC2)cc1 | 2 | -29 | -4 | 8 | 52* | -9
Oc1c(Cl)cc(CN(Cc2cc(Cl)c(O)c(Cl)c2)C2CCCCC2)cc1Cl | x | x | x | x | 44* | -13
COc1ccc(C(=O)Nc2ccccc2N2CCN(C(=O)C(C)C)CC2)cc1OC | x | x | x | x | 15 | -29
c1ccc(CCN(Cc2ccccc2)Cc2nc(C3CC3)no2)cc1 | -1 | -17 | -17 | 7 | 11 | 62*
C=C(C)CSc1nc2c(c(=O)n(C)c(=O)n2C)n1Cc1ccccc1 | x | x | x | x | 8 | 50
NS(=O)(=O)c1cc2c(cc1Cl)N[C@H](Cc1ccccc1)NS2(=O)=O | x | x | x | x | 53* | 15
CCCn1ncc(CN2C[C@@H]3CCCN3C[C@@H]2Cc2ccccc2)c1C | x | x | x | x | 6 | -20
CC(=O)N1CCN(C(=O)Cn2nc3c4ccccc4nc(C(C)C)n3c2=O)CC1 | x | x | x | x | x | 7
CN(C)c1ccc(NC(=O)CSc2nc(N)c(C(=O)Nc3ccc(N(C)C)cc3)s2)cc1 | -3 | -10 | -21 | -2 | 41* | -43
Cc1nc2ccc(NC(=O)c3cc([N+](=O)[O-])cc([N+](=O)[O-])c3Cl)cc2s1 | 3 | -11 | -103 | 5 | 121* | -2
O=C(Nc1ccccc1NC(=O)c1ccccc1Cl)c1ccccc1Cl | 1 | x | -1 | -30 | x | x
CCOc1ccc2[nH]c(=O)c(CN(Cc3ccc(F)cc3)Cc3nnnn3C3CCCC3)cc2c1 | x | x | x | x | 7 | 61*
Clc1ccc(-c2cc3ccccc3nc2N2CCCC2)cc1 | -2 | -28 | -18 | 25 | 10 | 64*
CN(C)c1ccc(N=Cc2nc(-c3ccccc3)oc2OC(=O)c2ccccc2)cc1 | 0 | -21 | -107 | 77* | 15 | 21
C=C(C)Cn1c(SCCC)nc2ccccc2c1=O | x | x | x | x | 14 | 94*
COc1ccc(C(=O)NC(=S)Nc2ccc(S(=O)(=O)Nc3nccs3)cc2)cc1 | x | x | x | x | 49* | -121
Cc1cc(C)nc(SCc2ccc(Cl)cc2)n1 | 2 | x | -6 | 2 | x | x
c1ccc(CNc2ncnc3c2[nH]c2ccccc23)cc1 | x | x | x | x | 21 | -137
Cn1c(=S)[nH]c2scc(-c3cccs3)c2c1=O | x | -10 | 15 | 19 | 78* | -25
SMILES | NR2E3 ag-1 | Furin inh | NR2E3 ag-2 | JMJD2C inh | EP2 antag | EP2 mod
O=C(O)[C@@H](Br)[C@@H](Br)c1ccccc1[N+](=O)[O-] | x | x | x | x | 41* | 29
O=[N+]([O-])c1cnc(Sc2ccncn2)s1 | 1 | 3 | 30 | -8 | 70* | -44
COc1ccc(C(=O)c2c(C(F)(F)F)oc3c2C(=O)c2ccccc2C3=O)cc1 | 0 | -16 | 93* | -24 | 35 | -49
Nc1nc(N)nc(-c2cccc([N+](=O)[O-])c2)n1 | x | x | -8 | x | x | x
Clc1ccc(CSc2ncnc3c2ncn3[C@@H]2CCCCO2)cc1 | x | x | x | x | 45* | -3
CC(C)Cn1cnc2c(SCc3ccc(Cl)cc3Cl)nc(N)nc21 | x | x | x | x | 52* | -3
Cc1sc(NC(=O)COc2ccc(C(C)C)cc2)c(C(N)=O)c1C | x | x | x | x | 14 | -22
NC(=O)CC(NC(=O)c1ccc(Br)cc1)c1ccc(NCc2ccc(F)cc2)c([N+](=O)[O-])c1 (stereo unspecified) | 3 | -35 | -11 | -4 | 51* | -36
COc1ccc(C(C)=O)cc1CSc1nc2ccccc2c(=O)n1-c1cccc(C)c1 | -1 | -23 | -21 | 6 | 9 | 28
